Source: ChEMBL document CHEMBL1140253, “Synthesis of functionalized acetophenones as protein tyrosine phosphatase 1B inhibitors” (Bioorg Med Chem Lett, 2005)

Columns and labels:
[1] = target: T1, Tyrosine-protein phosphatase non-receptor type 1 (Mus musculus) (UniProt P35821); assay: (§1) In vitro inhibitory activity against PTP1B at 100 uM 10 min incubation
T1 sequence (whole entry): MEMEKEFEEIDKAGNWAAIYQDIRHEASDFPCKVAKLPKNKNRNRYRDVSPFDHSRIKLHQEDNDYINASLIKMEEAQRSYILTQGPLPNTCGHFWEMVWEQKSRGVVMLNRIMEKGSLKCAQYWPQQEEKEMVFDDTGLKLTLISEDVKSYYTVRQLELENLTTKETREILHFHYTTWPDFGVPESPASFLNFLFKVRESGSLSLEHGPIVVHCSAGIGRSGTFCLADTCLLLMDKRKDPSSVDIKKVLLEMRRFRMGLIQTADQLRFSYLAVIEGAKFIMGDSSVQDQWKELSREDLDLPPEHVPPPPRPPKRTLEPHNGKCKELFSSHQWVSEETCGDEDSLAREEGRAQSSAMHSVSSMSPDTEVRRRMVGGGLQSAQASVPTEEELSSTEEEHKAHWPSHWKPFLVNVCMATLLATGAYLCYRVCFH
How it was run: (§2)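 p-Nitrophenylphosphate (10 mM) as substrate in 50 mM HEPES buffer, pH 7, with 1 mM EDTA and DTT. Compounds tested at 100 µM, with sodium vanadate as reference control. Result given as percent inhibition of phosphatase activity, mean of three independent experiments.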

[2] = target: Tyrosine-protein phosphatase non-receptor type 1 (Mus musculus) (UniProt P35821); assay: as §1; how it was run: as §2; remark: listed apart in the source

Row | Compound | inhibition [1] | inhibition [2] [%]
1 | CC(=O)c1ccc(OCCO)cc1O | No inhibition | –
2 | CC(=O)c1ccc2occc2c1OC(=O)c1ccc(C(F)(F)F)cc1 | 32.4% | –
3 | CC(=O)c1ccc(OCC#N)cc1O | 22.4% | –
4 | CC(=O)c1ccc2occc2c1O | No inhibition | –
5 | CC(=O)c1ccc(OCC#N)cc1OC(=O)c1ccc(F)cc1 | No inhibition | –
6 | SODIUM ORTHOVANAD | – | 56.2
7 | N#CCOc1ccc(/C(O)=C/C(=O)c2ccccc2)c(O)c1 | No inhibition | –
8 | CC(=O)c1ccc(OCCc2ccccc2)cc1OC(=O)c1ccc(F)cc1 | No inhibition | –
9 | CC(=O)c1cc2ccoc2cc1OC(=O)c1ccc2c(c1)OCO2 | 34% | –
10 | CC(=O)c1ccc2occc2c1OC(=O)c1ccccc1 | 43.2% | –
11 | CC(=O)c1ccc(OCC2CO2)cc1O (stereo not drawn) | 22.4% | –
12 | N#CCOc1ccc(/C(O)=C/C(=O)c2ccc(F)cc2)c(O)c1 | No inhibition | –
13 | CC(=O)c1ccc(OCCc2ccccc2)cc1O | 38.6% | –
14 | CC(=O)c1ccc(OCC#N)cc1OC(=O)c1ccccc1 | 12.8% | –
15 | CC(=O)c1ccc2occc2c1OC(=O)c1ccc(Cl)c(Cl)c1 | 54.1% | –
16 | COc1cccc(C(=O)Oc2cc3occc3cc2C(C)=O)c1 | 8.1% | –
17 | O=C(/C=C(\O)c1ccc2occc2c1O)c1ccc(C(F)(F)F)cc1 | No inhibition | –
18 | CC(=O)c1cc2ccoc2cc1OC(=O)c1ccccc1 | No inhibition | –
19 | COc1ccc(C(=O)Oc2cc3occc3cc2C(C)=O)cc1 | 13.5% | –
20 | CC(=O)c1cc2ccoc2cc1O | 19.1% | –
21 | C=CCOc1ccc(C(C)=O)c(O)c1 | No inhibition | –
22 | COc1ccc(C(=O)Oc2cc3occc3cc2C(C)=O)cc1OC | No inhibition | –
23 | O=C(/C=C(\O)c1ccc(OCCc2ccccc2)cc1O)c1ccc(F)cc1 | No inhibition | –
